The source made the active and inactive calls. The rule behind the calls is not given here.
Experiments:
[1] = Volume of distribution in mouse at 2.5 mg/kg, iv; format: ADME, organism-based; parameters: dose 2.5 mg/kg, route intravenous; conditions: in vivo
Method in brief: (§1)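 Mouse intravenous pharmacokinetics at 2.5 mg/kg. Observed clearance is reported in ml/min/kg and volume of distribution in l/kg.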

[2] = AUC in mouse at 30 mg/kg, po; format: ADME, organism-based; parameters: dose 30 mg/kg, route oral; conditions: plasma
[3] = Permeability across human Caco2 cells; format: ADME, cell-based; conditions: Caco-2, read-out: permeability
Method in brief: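 Caco-2 monolayer permeability is reported as a class: low <2 × 10^-6 cm/s, medium 2–8 × 10^-6 cm/s, high >8 × 10^-6 cm/s.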

[4] = biological target: T1, Serine/threonine-protein kinase B-raf (Homo sapiens, UniProt P15056, V600E); assay: Inhibition of full-length B-Raf V600E mutant in human MALME-3M cells assessed as reduction in basal ERK1/2 phosphorylation incubated for 1 hr; format: cell-based
T1 sequence (P15056 2-766 V600E limits assumed): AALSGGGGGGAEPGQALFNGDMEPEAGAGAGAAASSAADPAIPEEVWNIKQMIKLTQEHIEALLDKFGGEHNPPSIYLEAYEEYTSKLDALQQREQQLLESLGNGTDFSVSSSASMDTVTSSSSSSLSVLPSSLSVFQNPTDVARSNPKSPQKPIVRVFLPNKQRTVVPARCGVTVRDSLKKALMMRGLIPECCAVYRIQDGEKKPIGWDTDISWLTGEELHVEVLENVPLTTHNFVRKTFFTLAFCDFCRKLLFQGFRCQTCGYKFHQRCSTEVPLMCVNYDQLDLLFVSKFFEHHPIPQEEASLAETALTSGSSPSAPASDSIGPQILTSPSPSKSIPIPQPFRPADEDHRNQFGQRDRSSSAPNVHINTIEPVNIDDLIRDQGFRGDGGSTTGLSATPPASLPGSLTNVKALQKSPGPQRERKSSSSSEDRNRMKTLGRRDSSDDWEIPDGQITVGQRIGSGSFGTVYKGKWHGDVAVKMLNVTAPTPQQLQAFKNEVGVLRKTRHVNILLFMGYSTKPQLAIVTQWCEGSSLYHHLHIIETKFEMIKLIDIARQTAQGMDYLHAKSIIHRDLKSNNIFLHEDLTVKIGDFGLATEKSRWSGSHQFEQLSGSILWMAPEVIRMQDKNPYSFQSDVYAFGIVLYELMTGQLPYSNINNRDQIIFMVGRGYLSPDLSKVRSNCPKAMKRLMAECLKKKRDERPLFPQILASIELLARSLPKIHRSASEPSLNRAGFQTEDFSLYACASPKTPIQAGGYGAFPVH

[5] = biological target: LIM domain kinase 1 (Homo sapiens) (UniProt P53667); assay: Inhibition of human LIMK1 at 1 uM in presence of ATP at level equals to ~ Km of ATP
[6] = Antitumor activity against B-Raf V600E mutant expressing human LOX cells xenografted in mouse assessed as tumor growth inhibition at 30 mg/kg, QD from day 1 to day 4 measured on day 8; format: functional; conditions: read-out: TGI
Method in brief: (§2)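 Nude mice bearing established LOX (B-Raf V600E) xenografts were dosed at 30 mg/kg once daily on days 1–4, with vehicle controls at 10 ml/kg. Tumor volume was measured on days 1, 3, 5, 8 and 11.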

[7] = Antitumor activity against B-Raf V600E mutant expressing human LOX cells xenografted in mouse assessed as tumor growth inhibition at 30 mg/kg, QD from day 1 to day 4 measured on day 5; format: functional; conditions: read-out: TGI; method in brief: as §2
[8] = Oral bioavailability in mouse at 30 mg/kg; format: ADME, organism-based; conditions: in vivo
[9] = biological target: Serine/threonine-protein kinase B-raf (Homo sapiens) (UniProt P15056); assay: Inhibition of human B-raf at 1 uM in presence of ATP at level equals to ~ Km of ATP
[10] = Antitumor activity against B-Raf V600E mutant expressing human LOX cells xenografted in mouse assessed as tumor growth inhibition at 30 mg/kg, QD from day 1 to day 4 measured on day 11; format: functional; conditions: read-out: TGI; method in brief: as §2
[11] = biological target: T1, Serine/threonine-protein kinase B-raf; assay: Inhibition of full-length B-Raf V600E mutant assessed as reduction in incorporation of radiolabeled phosphate from [gamma-33P]ATP into FSBA-modified wild-type MEK.
[12] = Clearance in mouse at 2.5 mg/kg, iv; format: ADME, organism-based; parameters: dose 2.5 mg/kg, route intravenous; conditions: in vivo; method in brief: as §1
[13] = biological target: RAF proto-oncogene serine/threonine-protein kinase (Homo sapiens) (UniProt P04049); assay: Inhibition of human C-raf at 1 uM in presence of ATP at level equals to ~ Km of ATP
[14] = biological target: Tyrosine-protein kinase Fgr (Homo sapiens) (UniProt P09769); assay: Inhibition of FGR at 1 uM
Chain of Tyrosine-protein kinase Fgr (Homo sapiens) (P09769 2-529 limits assumed): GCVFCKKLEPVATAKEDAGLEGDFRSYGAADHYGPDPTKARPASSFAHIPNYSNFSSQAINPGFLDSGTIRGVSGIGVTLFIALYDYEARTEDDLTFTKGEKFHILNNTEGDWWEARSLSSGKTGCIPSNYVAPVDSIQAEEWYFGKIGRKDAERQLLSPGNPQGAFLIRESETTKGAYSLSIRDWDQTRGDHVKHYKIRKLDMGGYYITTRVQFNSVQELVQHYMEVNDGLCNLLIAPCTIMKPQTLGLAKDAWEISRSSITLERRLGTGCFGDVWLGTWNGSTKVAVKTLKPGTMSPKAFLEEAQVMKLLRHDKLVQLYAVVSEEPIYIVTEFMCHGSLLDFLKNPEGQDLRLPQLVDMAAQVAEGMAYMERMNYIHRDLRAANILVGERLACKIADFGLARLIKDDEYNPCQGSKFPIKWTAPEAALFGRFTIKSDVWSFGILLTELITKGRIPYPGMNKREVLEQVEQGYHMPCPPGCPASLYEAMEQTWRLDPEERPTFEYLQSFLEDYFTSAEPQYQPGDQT

[15] = biological target: Proto-oncogene tyrosine-protein kinase Src (Homo sapiens) (UniProt P12931); assay: Inhibition of SRC at 1 uM
Chain of Proto-oncogene tyrosine-protein kinase Src (Homo sapiens) (P12931 2-536 limits assumed): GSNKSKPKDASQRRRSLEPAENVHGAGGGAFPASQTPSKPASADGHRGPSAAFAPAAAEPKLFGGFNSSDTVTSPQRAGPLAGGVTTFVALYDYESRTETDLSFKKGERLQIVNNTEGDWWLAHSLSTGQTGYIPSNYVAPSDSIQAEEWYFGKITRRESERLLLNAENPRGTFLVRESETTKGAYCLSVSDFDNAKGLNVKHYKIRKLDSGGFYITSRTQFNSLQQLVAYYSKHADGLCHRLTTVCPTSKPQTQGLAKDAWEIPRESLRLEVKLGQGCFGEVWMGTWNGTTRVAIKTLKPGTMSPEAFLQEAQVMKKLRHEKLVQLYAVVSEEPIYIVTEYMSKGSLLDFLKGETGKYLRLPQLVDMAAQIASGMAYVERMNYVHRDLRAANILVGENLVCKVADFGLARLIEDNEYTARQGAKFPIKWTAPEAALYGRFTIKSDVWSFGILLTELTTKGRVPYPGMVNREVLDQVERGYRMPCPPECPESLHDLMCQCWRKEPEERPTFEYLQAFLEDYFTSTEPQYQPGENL

[16] = biological target: Vascular endothelial growth factor receptor 2 (Homo sapiens) (UniProt P35968); assay: Inhibition of KDR at 1 uM
Chain of Vascular endothelial growth factor receptor 2 (Homo sapiens) (P35968 whole entry): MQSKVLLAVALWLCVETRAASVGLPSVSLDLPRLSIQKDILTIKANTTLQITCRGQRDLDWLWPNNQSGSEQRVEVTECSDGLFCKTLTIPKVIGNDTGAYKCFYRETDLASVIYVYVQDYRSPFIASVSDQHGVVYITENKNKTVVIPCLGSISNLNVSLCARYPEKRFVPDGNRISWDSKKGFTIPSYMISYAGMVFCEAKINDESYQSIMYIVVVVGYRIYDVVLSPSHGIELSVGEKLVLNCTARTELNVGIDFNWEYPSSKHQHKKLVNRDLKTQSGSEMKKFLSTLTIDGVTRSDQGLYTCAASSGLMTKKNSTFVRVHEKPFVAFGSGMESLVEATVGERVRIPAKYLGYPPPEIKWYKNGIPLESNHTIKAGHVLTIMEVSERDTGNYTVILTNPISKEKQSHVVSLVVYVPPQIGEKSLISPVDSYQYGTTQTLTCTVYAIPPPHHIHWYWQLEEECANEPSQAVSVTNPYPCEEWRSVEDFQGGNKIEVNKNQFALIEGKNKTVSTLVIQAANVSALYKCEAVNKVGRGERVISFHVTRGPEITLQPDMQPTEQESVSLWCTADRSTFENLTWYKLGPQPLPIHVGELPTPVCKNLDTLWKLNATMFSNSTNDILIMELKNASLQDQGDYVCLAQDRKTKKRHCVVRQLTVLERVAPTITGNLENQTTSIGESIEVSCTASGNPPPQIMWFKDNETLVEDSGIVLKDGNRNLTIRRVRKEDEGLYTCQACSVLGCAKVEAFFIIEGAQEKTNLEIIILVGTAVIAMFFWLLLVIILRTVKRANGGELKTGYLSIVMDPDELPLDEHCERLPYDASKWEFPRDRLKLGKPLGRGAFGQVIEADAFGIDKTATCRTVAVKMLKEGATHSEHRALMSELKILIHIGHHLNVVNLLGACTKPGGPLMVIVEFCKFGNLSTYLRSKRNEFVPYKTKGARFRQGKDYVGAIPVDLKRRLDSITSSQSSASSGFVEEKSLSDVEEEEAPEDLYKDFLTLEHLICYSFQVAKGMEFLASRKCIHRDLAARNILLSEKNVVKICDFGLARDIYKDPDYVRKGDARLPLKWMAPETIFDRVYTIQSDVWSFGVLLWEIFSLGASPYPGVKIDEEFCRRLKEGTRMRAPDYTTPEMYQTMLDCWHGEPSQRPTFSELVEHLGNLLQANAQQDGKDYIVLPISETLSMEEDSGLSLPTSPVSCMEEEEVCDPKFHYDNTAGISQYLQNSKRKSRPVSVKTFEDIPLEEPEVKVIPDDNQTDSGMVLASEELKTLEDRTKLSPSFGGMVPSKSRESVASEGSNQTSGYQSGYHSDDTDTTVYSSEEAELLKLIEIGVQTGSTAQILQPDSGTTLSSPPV

[17] = biological target: Tyrosine-protein kinase ABL1 (Homo sapiens) (UniProt P00519); assay: Inhibition of ABL at 1 uM
Chain of Tyrosine-protein kinase ABL1 (Homo sapiens) (P00519 whole entry): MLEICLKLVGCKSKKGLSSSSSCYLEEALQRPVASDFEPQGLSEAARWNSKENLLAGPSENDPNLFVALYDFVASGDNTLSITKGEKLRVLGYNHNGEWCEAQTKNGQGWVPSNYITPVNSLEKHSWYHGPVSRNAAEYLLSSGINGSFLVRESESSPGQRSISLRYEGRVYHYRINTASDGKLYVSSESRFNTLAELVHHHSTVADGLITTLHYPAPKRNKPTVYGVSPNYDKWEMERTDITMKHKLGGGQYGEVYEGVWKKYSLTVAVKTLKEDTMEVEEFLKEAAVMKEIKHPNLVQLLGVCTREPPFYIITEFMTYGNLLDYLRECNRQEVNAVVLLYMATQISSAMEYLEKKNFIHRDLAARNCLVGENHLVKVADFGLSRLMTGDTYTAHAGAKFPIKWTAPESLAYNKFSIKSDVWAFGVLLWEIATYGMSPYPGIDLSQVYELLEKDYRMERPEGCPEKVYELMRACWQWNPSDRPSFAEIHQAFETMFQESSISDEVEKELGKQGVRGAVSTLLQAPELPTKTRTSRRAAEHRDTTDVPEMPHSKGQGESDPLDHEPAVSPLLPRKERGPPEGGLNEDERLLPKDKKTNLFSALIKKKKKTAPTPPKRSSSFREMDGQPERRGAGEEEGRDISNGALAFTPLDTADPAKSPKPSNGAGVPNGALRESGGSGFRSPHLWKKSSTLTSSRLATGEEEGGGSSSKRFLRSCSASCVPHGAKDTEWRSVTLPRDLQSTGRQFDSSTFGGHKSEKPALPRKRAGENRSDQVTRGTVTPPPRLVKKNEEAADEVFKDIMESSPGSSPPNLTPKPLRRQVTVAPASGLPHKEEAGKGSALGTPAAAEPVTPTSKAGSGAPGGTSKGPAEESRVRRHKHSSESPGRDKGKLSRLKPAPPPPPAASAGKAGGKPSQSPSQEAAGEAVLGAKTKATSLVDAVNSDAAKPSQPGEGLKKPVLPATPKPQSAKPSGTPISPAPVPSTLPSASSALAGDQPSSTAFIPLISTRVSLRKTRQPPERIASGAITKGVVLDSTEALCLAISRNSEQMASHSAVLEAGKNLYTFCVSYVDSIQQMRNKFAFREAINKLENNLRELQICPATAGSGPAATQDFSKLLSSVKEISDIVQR

[18] = biological target: Tyrosine-protein kinase Lck (Homo sapiens) (UniProt P06239); assay: Inhibition of LCK at 1 uM
Chain of Tyrosine-protein kinase Lck (Homo sapiens) (P06239 2-509 limits assumed): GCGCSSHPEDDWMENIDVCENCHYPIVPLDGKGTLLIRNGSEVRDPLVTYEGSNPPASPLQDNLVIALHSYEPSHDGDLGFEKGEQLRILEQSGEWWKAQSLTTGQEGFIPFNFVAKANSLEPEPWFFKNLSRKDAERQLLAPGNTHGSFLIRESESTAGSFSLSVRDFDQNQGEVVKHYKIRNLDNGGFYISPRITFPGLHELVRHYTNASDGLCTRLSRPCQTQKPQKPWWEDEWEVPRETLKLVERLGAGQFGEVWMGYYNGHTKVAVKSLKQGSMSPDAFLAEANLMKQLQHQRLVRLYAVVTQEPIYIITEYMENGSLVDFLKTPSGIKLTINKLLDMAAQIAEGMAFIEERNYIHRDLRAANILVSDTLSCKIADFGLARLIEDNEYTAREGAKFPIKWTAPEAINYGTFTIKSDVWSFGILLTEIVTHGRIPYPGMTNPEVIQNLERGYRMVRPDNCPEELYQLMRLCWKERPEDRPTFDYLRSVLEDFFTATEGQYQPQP

| IC50 [4] [nM] | IC50 [11] [nM] | SMILES | also measured |
| --- | --- | --- | --- |
| 445 | 71 | CCCS(=O)(=O)Nc1ccc(F)c(-c2cc3cnccc3c(=O)n2C)c1F | – |
| – | > 10000 | CCCS(=O)(=O)Nc1ccc(F)c(-c2cc3ccncc3[nH]2)c1F | – |
| 469 | 72 | CCCS(=O)(=O)Nc1ccc(F)c(-c2cc3cncc(Br)c3cn2)c1F | – |
| 93 | 10 | CCCS(=O)(=O)Nc1ccc(F)c(-c2cc3cnc(N)nc3n(C)c2=O)c1F | – |
| 703 | 241 | CCCS(=O)(=O)Nc1ccc(F)c(-c2cc3cnccc3cn2)c1F | – |
| – | 340 | CCCS(=O)(=O)Nc1ccc(F)c(-c2ccc3ccncc3c2)c1F | – |
| – | 3610 | CCCS(=O)(=O)Nc1ccc(F)c(-c2ccc3ccncc3n2)c1F | – |

More lines, now with the values behind:

| SMILES | IC50 [4] [nM] | IC50 [11] [nM] | also measured |
| --- | --- | --- | --- |
| CCCS(=O)(=O)Nc1ccc(F)c(-c2cc3cnc(NCCCO)nc3n(C)c2=O)c1F | 41 | – | Vd [1]: 20 L/kg; AUC [2]: 20 µM·h; Papp [3]: > 8 ×10⁻⁶ cm/s |
| CCCS(=O)(=O)Nc1ccc(F)c(-c2cc3cnc(NCC4CC4)nc3n(C)c2=O)c1F | 27 | 3 | inhibition [5]: > 80%; inhibition in vivo at 30 mg/kg [6]: 96%; inhibition in vivo at 30 mg/kg [7]: 74%; bioavailability [8]: 33%; Vd [1]: 0.46 L/kg; AUC [2]: 133 µM·h; inhibition [9]: Active; inhibition in vivo at 30 mg/kg [10]: 97%; clearance [12]: 3 mL/min/kg; Papp [3]: > 8 ×10⁻⁶ cm/s; inhibition [13]: Active |
| CCCS(=O)(=O)Nc1ccc(C)c(-c2ccc3nc(N)ncc3c2)c1 | > 10000 | 128 | – |
| CCCS(=O)(=O)Nc1ccc(F)c(-c2ccc3nc(N)ncc3c2)c1 | – | > 10000 | – |
| CCCS(=O)(=O)Nc1ccc(F)c(-c2cc3cnc(NC)nc3n(C)c2=O)c1F | 45 | 9 | – |
| CCCS(=O)(=O)Nc1ccc(F)c(-c2ccc3cc(N)ncc3c2)c1F | – | 549 | – |
| CCCS(=O)(=O)Nc1ccc(F)c(-c2cc3cnc(Nc4cnn(C)c4)nc3n(C)c2=O)c1F | 1 | 0.4 | inhibition [14]: > 90%; inhibition [15]: > 90%; inhibition [16]: > 90%; inhibition [17]: > 90%; inhibition [18]: > 90% |
| CCCS(=O)(=O)Nc1ccc(F)c(-c2cc3cnccc3n(CCc3ccccc3)c2=O)c1F | 1160 | 13 | – |
| CCCS(=O)(=O)Nc1ccc(F)c(-c2cc3cnc(NCCO)nc3n(C)c2=O)c1F | 31 | 6 | bioavailability [8]: 18%; Vd [1]: 1 L/kg; AUC [2]: 1 µM·h; clearance [12]: 74 mL/min/kg; Papp [3]: > 8 ×10⁻⁶ cm/s |
| CCCS(=O)(=O)Nc1ccc(F)c(-c2ccc3nc(N)ncc3c2)c1F | 682 | 140 | – |
| CCCS(=O)(=O)Nc1ccc(F)c(-c2cc3cnc(NC4CCOCC4)nc3n(C)c2=O)c1F | 73 | 15 | – |
| CCCS(=O)(=O)Nc1ccc(F)c(-c2cc3cnc(Nc4ccccc4)nc3n(C)c2=O)c1F | 5 | 0.5 | inhibition [14]: > 90%; inhibition [15]: > 90%; inhibition [16]: > 90%; inhibition [17]: > 90%; inhibition [18]: > 90% |
| CCCS(=O)(=O)Nc1ccc(F)c(-c2cc3cnc(Nc4cccnc4)nc3n(C)c2=O)c1F | 3 | 0.5 | inhibition [14]: > 90%; inhibition [15]: > 90%; inhibition [16]: > 90%; inhibition [17]: > 90%; inhibition [18]: > 90% |

Reference: ChEMBL document CHEMBL2021811, “The discovery of potent and selective pyridopyrimidin-7-one based inhibitors of B-RafV600E kinase” (Bioorg Med Chem Lett, 2012)
